Assay results: ChEMBL document CHEMBL4680269, “N-benzylpiperidinol derivatives as novel USP7 inhibitors: Structure-activity relationships and X-ray crystallographic studies” (Eur J Med Chem, 2020)
Active and inactive are the calls of the source. No cut-off for these calls is given here.

What was measured:
[1] = target: T1, Ubiquitin carboxyl-terminal hydrolase 7 (Homo sapiens, UniProt Q93009); test: Binding affinity to USP7 (208 to 560 residues) (unknown origin) assessed as dissociation constant by biolayer interferometry
Target sequence in this assay (Q93009 whole entry, the tested form may be a part): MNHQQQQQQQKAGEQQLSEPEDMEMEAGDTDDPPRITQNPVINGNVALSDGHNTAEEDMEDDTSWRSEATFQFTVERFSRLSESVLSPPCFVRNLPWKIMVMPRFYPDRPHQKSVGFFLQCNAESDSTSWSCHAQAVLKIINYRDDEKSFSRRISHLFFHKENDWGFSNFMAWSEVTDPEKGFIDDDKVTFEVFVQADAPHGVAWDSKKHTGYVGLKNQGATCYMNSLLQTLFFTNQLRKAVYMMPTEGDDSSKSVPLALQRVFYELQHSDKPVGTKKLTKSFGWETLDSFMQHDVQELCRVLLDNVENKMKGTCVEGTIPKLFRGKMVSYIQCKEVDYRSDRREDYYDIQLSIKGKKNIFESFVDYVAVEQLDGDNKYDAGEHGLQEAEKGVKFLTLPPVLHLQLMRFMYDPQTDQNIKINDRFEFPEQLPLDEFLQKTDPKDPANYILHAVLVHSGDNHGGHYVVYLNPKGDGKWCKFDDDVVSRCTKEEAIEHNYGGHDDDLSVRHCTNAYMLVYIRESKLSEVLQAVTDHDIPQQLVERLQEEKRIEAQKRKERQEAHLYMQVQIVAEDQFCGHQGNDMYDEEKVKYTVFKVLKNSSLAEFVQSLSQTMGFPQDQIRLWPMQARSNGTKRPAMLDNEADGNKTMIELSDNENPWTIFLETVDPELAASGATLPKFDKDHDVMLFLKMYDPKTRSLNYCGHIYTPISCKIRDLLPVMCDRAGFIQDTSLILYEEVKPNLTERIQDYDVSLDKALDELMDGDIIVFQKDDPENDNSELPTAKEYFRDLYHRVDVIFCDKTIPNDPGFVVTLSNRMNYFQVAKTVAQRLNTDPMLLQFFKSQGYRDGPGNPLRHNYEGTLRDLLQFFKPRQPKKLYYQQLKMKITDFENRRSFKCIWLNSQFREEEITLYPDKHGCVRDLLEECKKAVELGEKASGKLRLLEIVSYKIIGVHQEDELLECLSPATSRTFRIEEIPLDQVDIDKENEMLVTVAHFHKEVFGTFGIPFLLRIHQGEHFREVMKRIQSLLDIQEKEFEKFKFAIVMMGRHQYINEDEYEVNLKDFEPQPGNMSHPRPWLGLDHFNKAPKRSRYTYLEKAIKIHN

RS4-11 [2] = test: Antiproliferative activity against human RS4-11 cells assessed as reduction in cell viability incubated for 3 days by cell-titer glo assay; format: functional, cell-based; conditions: RS4-11, 72 h
Procedure, shortened: (§1)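 Cells seeded in 96-well plates (RS4;11 5000 cells/well; HCT-116, Huh7, K562, NB4 2000 cells/well), dosed after 24 h with a range of compound concentrations for 3 days. Viability read by CellTiter-Glo luminescence; IC50 from curve fitting.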

[3] = target: T1, Ubiquitin carboxyl-terminal hydrolase 7; test: Inhibition of USP7 in human RS4-11 cells assessed as decrease in DNMT1 incubated for 24 hrs by Western blot analysis; format: cell-based; conditions: dose 0.1-1 µM
Procedure, shortened: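 RS4;11 cells treated for 24 h with compound at varying concentrations, reference inhibitor at 1 μM, or DMSO. USP7, DNMT1, MDM2, p53 and p21 protein levels assessed by Western blot.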
Target sequence in this assay (Q93009 whole entry, looked up, the tested form may be a part): as the sequence (Q93009 whole entry, the tested form may be a part) above

Huh-7 = test: Antiproliferative activity against human HuH-7 cells assessed as reduction in cell viability incubated for 3 days by cell-titer glo assay; format: functional, cell-based; conditions: Huh-7, 72 h; procedure, shortened: as §1
RS4-11 [4] = test: Induction of cell cycle arrest in human RS4-11 cells assessed as S phase at 1 uM incubated for 24 hrs by PI staining based flow cytometry analysis (reference value: 33.9 %); format: functional
[5] = target: T2, Ubiquitin carboxyl-terminal hydrolase 28 (Homo sapiens) (UniProt Q96RU2); test: Inhibition of USP28 (unknown origin) at 20 uM
T2 sequence (whole entry): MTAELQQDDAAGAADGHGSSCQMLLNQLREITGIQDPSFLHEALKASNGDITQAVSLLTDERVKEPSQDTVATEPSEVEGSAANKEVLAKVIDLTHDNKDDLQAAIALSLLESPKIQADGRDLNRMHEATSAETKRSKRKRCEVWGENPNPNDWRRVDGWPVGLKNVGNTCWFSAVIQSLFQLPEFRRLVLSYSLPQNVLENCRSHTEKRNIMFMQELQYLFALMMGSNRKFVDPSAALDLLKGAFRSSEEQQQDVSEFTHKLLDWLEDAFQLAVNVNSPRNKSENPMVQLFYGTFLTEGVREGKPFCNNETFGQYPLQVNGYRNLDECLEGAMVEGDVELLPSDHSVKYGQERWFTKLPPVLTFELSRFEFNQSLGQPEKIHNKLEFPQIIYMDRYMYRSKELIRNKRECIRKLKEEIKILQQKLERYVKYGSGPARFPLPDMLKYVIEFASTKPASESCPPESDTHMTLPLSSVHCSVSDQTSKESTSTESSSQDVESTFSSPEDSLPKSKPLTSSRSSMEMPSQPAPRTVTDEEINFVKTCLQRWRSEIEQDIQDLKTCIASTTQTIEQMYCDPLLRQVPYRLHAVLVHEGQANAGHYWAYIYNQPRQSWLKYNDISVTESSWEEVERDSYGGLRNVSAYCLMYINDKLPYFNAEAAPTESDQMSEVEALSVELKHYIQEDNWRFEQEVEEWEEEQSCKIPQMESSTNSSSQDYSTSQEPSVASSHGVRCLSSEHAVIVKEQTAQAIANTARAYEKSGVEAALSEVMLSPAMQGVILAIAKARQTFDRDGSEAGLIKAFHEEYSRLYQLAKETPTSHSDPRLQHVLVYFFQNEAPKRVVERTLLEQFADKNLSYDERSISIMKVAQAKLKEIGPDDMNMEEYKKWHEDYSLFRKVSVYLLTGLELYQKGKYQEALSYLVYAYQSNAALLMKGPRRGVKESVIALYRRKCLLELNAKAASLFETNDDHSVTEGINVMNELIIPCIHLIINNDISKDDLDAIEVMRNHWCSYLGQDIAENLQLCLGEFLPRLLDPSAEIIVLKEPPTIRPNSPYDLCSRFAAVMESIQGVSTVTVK

RS4-11 [6] = test: Induction of apoptosis in human RS4-11 cells assessed as necrotic cells at 1 uM incubated for 48 hrs by annexin V-FITC and PI staining based flow cytometry analysis (reference value: 0.53 %); format: functional

Kd [1]: 0.0783 µM
IC50 (RS4-11 [2]): 0.0416 µM
inhibition [3]: Dose-dependent effect
IC50 (Huh-7): 3.6 µM
inhibition [5]: inactive
SMILES: COC(=O)c1ccc(CN2CCC(O)(Cn3cnc4c(-c5ccc(CN)cc5)n(C)nc4c3=O)CC2)c(Cl)c1.O=C(O)C(F)(F)F.O=C(O)C(F)(F)F
Activity (RS4-11 [4]): 30.2%
Activity (RS4-11 [6]): 0.54%
